Published values of several laboratories.
Lines come from different studies, so protocols differ.
Target: Serine/threonine-protein kinase PAK 2 (PAK2, Homo sapiens, UniProt Q13177)

SMILES | test | conditions | quantity | value
C=CC(=O)N1CCC([C@@H]2CCNc3c(C(N)=O)c(-c4ccc(Oc5ccccc5)cc4)nn32)CC1 | enzyme activity, inhibitor | 1 µM | inhibition | 23%
N#Cc1ccc(NC(=O)Nc2ccccc2)cc1 | cell-free assay, competition with immobilised ligand | 25 µM | remaining binding | 82%
CO[C@@H]1[C@H](N(C)C(=O)c2ccccc2)C[C@H]2O[C@]1(C)n1c3ccccc3c3c4c(c5c6ccccc6n2c5c31)C(=O)NC4 | enzyme activity, inhibitor | 1 µM | inhibition | 28%
Cc1cc(O)c(-c2ccc([C@@H](C)CN(C)C)cc2)c2c1[nH]c(=O)c1sccc12 | cell-free assay, inhibitor | 0.1 µM, lysate | inhibition | -5.59%
C#Cc1cnc(Nc2ccnc(CO)c2)nc1Nc1ccccc1S(C)(=O)=NC#N (stereo not shown) | cell-free assay | 1 µM | remaining signal | 48%
CCCCC(=O)Nc1ccc(-c2ccc3ncn(CCC)c(=O)c3c2)cn1 | binding, competition with immobilised ligand | 0.5 µM | remaining binding | 91%
C[C@H]1CC[C@H](n2c3cnccc3c3cnc(Nc4ccc5c(n4)CCN(C(=O)CO)C5)nc32)CC1 | cell-free assay | 1 µM | remaining signal | 76%
C1=C/COCc2cc(ccc2OCCN2CCCC2)Nc2nccc(n2)-c2cccc(c2)COC/1 | binding | 0.1 µM | remaining binding | 94%
CN1CCN(C(=O)c2ccc(NC(=O)Nc3ccc(N(C)c4ccnc(Nc5ccc(CS(C)(=O)=O)cc5)n4)cc3)cc2)CC1 | binding | 1 µM | remaining binding | 50%
COc1ccc2oc(-c3ccc4nc(N)oc4c3)c/c(=N\c3ccccc3NC(=O)CCN)c2c1 | binding | 1 µM | remaining binding | 98%
